Data: ChEMBL document CHEMBL1122599, “Antiinflammatory activity of 5,6-diaryl-2,3-dihydroimidazo[2,1-b]thiazoles. Isomeric 4-pyridyl and 4-substituted phenyl derivatives” (1984)

Key:
[1] = system: Rattus norvegicus; assay: Adjuvant arthritic activity in rat uninjected leg on day 16 tested at 50 mg/kg perorally; format: functional; conditions: 384 h, route oral
Procedure, shortened: (§1)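 Rats received oral doses daily from the day of adjuvant injection for 17 days, skipping days 4, 5, 11 and 12. Leg volumes were compared with those of an arthritic vehicle-control group. Significance was judged by Student's t test.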

[2] = system: Mus musculus; assay: Cutaneous oxazolone induced contact sensitivity in mouse and percent stimulation in right hind paw was determined at a dose 25 mg/kg perorally; conditions: route oral
[3] = system: Rattus norvegicus; assay: Adjuvant arthritic activity in rat injected leg on day 16 tested at 50 mg/kg perorally; format: functional; conditions: 384 h, route oral; procedure, shortened: as §1
[4] = system: Rattus norvegicus; assay: Adjuvant arthritic activity in rat injected leg on day 3 tested at 50 mg/kg perorally; format: functional; conditions: 72 h, route oral; procedure, shortened: as §1
[5] = system: Rattus norvegicus; assay: Adjuvant arthritic activity in rat uninjected leg on day 16 tested at 50 mg/kg perorally.; format: functional; conditions: 384 h, route oral; procedure, shortened: as §1
[6] = system: Rattus norvegicus; assay: Adjuvant arthritic activity in rat injected leg on day 16 tested at 50 mg/kg perorally.; format: functional; conditions: 384 h, route oral; procedure, shortened: as §1
[7] = system: Rattus norvegicus; assay: Adjuvant arthritic activity in rat injected leg on day 3 tested at 50 mg/kg perorally.; format: functional; conditions: 72 h, route oral; procedure, shortened: as §1
[8] = system: Mus musculus; assay: Cutaneous oxazolone induced contact sensitivity in mouse and percent stimulation in right hind paw was determined at a dose 25 mg/kg perorally.; conditions: route oral
[9] = system: Rattus norvegicus; assay: Adjuvant arthritic activity in rat uninjected leg on day 16 tested at 20 mg/kg perorally.; format: functional; conditions: 384 h, route oral; procedure, shortened: as §1
[10] = system: Rattus norvegicus; assay: Adjuvant arthritic activity in rat injected leg on day 16 tested at 20 mg/kg perorally.; format: functional; conditions: 384 h, route oral; procedure, shortened: as §1
[11] = system: Mus musculus; assay: Cutaneous oxazolone induced contact sensitivity in mouse and percent stimulation in right hind paw was determined at a dose 20 mg/kg perorally; conditions: route oral

CSc1ccc(-c2nc3n(c2-c2ccncc2)CCS3)cc1
inhibition in vivo at 50 mg/kg [1]: 16% | Stimulation [2]: 19% | inhibition in vivo at 50 mg/kg [3]: 12% | inhibition in vivo at 50 mg/kg [4]: 16%

c1ccc([C@H]2CN3CCSC3=N2)cc1 [LEVAMISOLE]
inhibition in vivo at 50 mg/kg [1]: 1% | Stimulation [2]: 230% | inhibition in vivo at 50 mg/kg [3]: -2% | inhibition in vivo at 50 mg/kg [4]: 0%

CSc1ccc(-c2c(-c3ccncc3)nc3n2CCS3)cc1
inhibition in vivo at 50 mg/kg [5]: -18% | Stimulation [2]: 19% | inhibition in vivo at 50 mg/kg [3]: 8% | inhibition in vivo at 50 mg/kg [4]: 7%

COc1ccc(-c2nc3n(c2-c2ccc(OC)cc2)CCS3)cc1
inhibition in vivo at 50 mg/kg [6]: 36% | inhibition in vivo at 50 mg/kg [5]: 29% | inhibition in vivo at 50 mg/kg [7]: 25% | Stimulation [8]: 194%

COc1ccc(-c2nc3n(c2-c2ccncc2)CCS3)cc1
inhibition in vivo at 50 mg/kg [1]: 21% | Stimulation [2]: 59% | inhibition in vivo at 50 mg/kg [3]: 20% | inhibition in vivo at 50 mg/kg [4]: 15%

Fc1ccc(-c2nc3n(c2-c2ccncc2)CCS3)cc1
inhibition in vivo at 50 mg/kg [6]: 38% | inhibition in vivo at 50 mg/kg [5]: 44% | Stimulation [8]: 69% | inhibition in vivo at 50 mg/kg [4]: 27%

COc1ccc(-c2c(-c3ccncc3)nc3n2CCS3)cc1
inhibition in vivo at 50 mg/kg [5]: -37% | Stimulation [2]: 42% | inhibition in vivo at 50 mg/kg [3]: 1% | inhibition in vivo at 50 mg/kg [4]: 0%

C[C@]12C=CC(=O)C=C1CC[C@@H]1[C@@H]2[C@@H](O)C[C@@]2(C)[C@H]1CC[C@]2(O)C(=O)CO [PREDNISOLONE]
inhibition in vivo at 20 mg/kg [9]: 54% | inhibition in vivo at 20 mg/kg [10]: 42% | inhibition in vivo at 50 mg/kg [4]: 28% | Stimulation [11]: -12%

Fc1ccc(-c2c(-c3ccncc3)nc3n2CCS3)cc1
inhibition in vivo at 50 mg/kg [1]: -9% | Stimulation [2]: 15% | inhibition in vivo at 50 mg/kg [3]: 4% | inhibition in vivo at 50 mg/kg [4]: -2%

c1cc(-c2nc3n(c2-c2ccncc2)CCS3)ccn1
inhibition in vivo at 50 mg/kg [1]: -3% | inhibition in vivo at 50 mg/kg [7]: -4% | inhibition in vivo at 50 mg/kg [3]: 7%
